Measurements published in ChEMBL document CHEMBL4017523, “Computer-Aided Identification and Lead Optimization of Dual Murine Double Minute 2 and 4 Binders: Structure-Activity Relationship Studies and Pharmacological Activity” (J Med Chem, 2017).
Active and inactive are the calls of the source. No cut-off for these calls is given here.

Assays:
SH-SY5Y [1] = test: Antiproliferative activity against human SH-SY5Y cells after 24 hrs by MTS assay
SH-SY5Y [2] = test: Antiproliferative activity against human SH-SY5Y cells at 1 nM to 100 uM after 72 hrs by neutral red dye-based assay; type: functional, cell-based
Method in brief: (§1)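 Cells exposed to DMSO control or test agent at 1 nM to 100 μM for 72 h. Drug medium replaced, then 0.33% neutral red solution added at 10% of medium volume for 2 h at 37 °C. After PBS rinse, dye extracted with 1% glacial acetic acid/50% ethanol in PBS with 10 min shaking. Absorbance read at 540 nm.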

U-87 MG [3] = test: Antiproliferative activity against human U87MG cells at 1 nM to 100 uM after 72 hrs by neutral red dye-based assay; type: functional, cell-based; settings: U-87MG ATCC; method in brief: as §1
U-87 MG [4] = test: Antiproliferative activity against human U87MG derived cancer stem cells after 7 days by MTS assay; type: functional, cell-based; settings: U-87MG ATCC
Method in brief: (§2)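 Cancer stem cells isolated by culturing 2.5 × 10^6 tumor cells without serum in NSC medium for 7 days. Treated with test agent (100 nM–10 μM) for 7 days, drug-containing medium renewed every 3 days. Proliferation measured by MTS and expressed as percent of control (mean ± SEM, N = 3).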

SH-SY5Y [5] = test: Antiproliferative activity against human SH-SY5Y derived cancer stem cells after 7 days by MTS assay; type: functional, cell-based; method in brief: as §2
SH-SY5Y [6] = test: cells; settings: Homo sapiens, 24 h, read-out: Activity
U-87 MG [7] = test: Antiproliferative activity against human U87MG cells at 1 uM after 24 hrs by MTS assay; type: functional, cell-based; settings: U-87MG ATCC
Method in brief: (§3)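 Cells treated for 24 h, either alone or combined with reference MDM2 inhibitor (1 μM) and/or MDM4 inhibitor (1 μM). Drug medium then swapped for fresh medium and growth continued before MTS read-out. Data given as percent of untreated control set to 100% (mean ± SEM, N = 3).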

[8] = biological target: T1, Protein Mdm4 (Homo sapiens) (UniProt O15151); test: Inhibition of MDM4 in human SH-SY5Y cells assessed as increase in MDM2 mRNA levels at 1 uM after 24 hrs by RT-qPCR analysis; type: cell-based
T1 sequence (whole entry): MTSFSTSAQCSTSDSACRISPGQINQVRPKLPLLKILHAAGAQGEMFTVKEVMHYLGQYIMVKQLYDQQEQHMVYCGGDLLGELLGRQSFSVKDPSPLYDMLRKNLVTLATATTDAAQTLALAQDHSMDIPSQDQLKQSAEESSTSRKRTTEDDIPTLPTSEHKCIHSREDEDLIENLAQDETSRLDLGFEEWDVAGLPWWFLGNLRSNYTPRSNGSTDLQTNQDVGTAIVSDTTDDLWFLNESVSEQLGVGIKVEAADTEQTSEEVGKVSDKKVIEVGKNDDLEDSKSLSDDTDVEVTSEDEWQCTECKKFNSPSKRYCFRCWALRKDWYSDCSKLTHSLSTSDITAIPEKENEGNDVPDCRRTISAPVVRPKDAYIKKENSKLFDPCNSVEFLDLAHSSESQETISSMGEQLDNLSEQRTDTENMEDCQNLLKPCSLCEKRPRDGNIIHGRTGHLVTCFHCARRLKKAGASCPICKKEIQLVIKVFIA
Method in brief: (§4)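 Cells incubated 24 h with agents at 1 μM, alone or combined with MDM2 inhibitor. RNA extracted and MDM2, PUMA and p21 transcripts quantified by real-time RT-PCR. Results reported as fold change versus control (mean ± SEM, N = 3).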

[9] = biological target: E3 ubiquitin-protein ligase Mdm2 (Homo sapiens, UniProt Q00987); test: Inhibition of MDM2 in human U87MG cells assessed as reduction in MDM2 interaction with p53 after 10 mins by quantitative sandwich immune-enzymatic assay; type: cell-based
Protein Mdm4 = biological target: T2, Protein Mdm4 (Homo sapiens, UniProt O15151); test: Inhibition of MDM4 in human SH-SY5Y cells assessed as reduction in MDM4 interaction with p53 after 10 mins by quantitative sandwich immune-enzymatic assay; type: cell-based
T2 sequence (O15151 whole entry): T1 sequence (whole entry)

[10] = biological target: T1, Protein Mdm4 (Homo sapiens); test: Inhibition of MDM4 in human SH-SY5Y cells assessed as accumulation of p53 at 1 uM after 24 hrs in presence of Nutlin-3 by Western blot analysis; type: cell-based
Method in brief: (§5)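 Cells treated 24 h with DMSO control or agents at 1 μM, alone or combined with 1 μM MDM2 inhibitor. Cells lysed in RIPA buffer and run on 8.5% SDS-PAGE. Blots probed overnight at 4 °C with anti-p53 (1:200), using GAPDH as loading control. Bands quantified by densitometry as percent OD versus control (mean ± SEM, N = 2).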

[11] = biological target: T1, Protein Mdm4 (Homo sapiens); test: Inhibition of MDM4 in human SH-SY5Y cells assessed as increase in PUMA mRNA levels at 1 uM after 24 hrs in presence of Nutlin-3 by RT-qPCR analysis; type: cell-based; method in brief: as §4
[12] = biological target: T1, Protein Mdm4 (Homo sapiens); test: Inhibition of MDM4 in human SH-SY5Y cells assessed as increase in p21 mRNA levels at 1 uM after 24 hrs in presence of Nutlin-3 by RT-qPCR analysis; type: cell-based; method in brief: as §4
[13] = biological target: T1, Protein Mdm4 (Homo sapiens); test: Inhibition of MDM4 in human SH-SY5Y cells assessed as accumulation of p53 at 1 uM after 24 hrs by Western blot analysis; type: cell-based; method in brief: as §5
[14] = biological target: T1, Protein Mdm4 (Homo sapiens); test: Inhibition of MDM4 in human SH-SY5Y cells assessed as increase in PUMA mRNA levels at 1 uM after 24 hrs by RT-qPCR analysis; type: cell-based; method in brief: as §4
[15] = biological target: T1, Protein Mdm4 (Homo sapiens); test: Inhibition of MDM4 in human SH-SY5Y cells assessed as increase in p21 mRNA levels at 1 uM after 24 hrs by RT-qPCR analysis; type: cell-based; method in brief: as §4
SH-SY5Y [16] = test: Antiproliferative activity against human SH-SY5Y cells at 1 uM after 24 hrs in presence of Nutlin-3 by MTS assay relative to control; type: functional
Method in brief: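 Cells were exposed to compound for 24 h, alone or with 1 μM MDM2 inhibitor. Drug medium was then replaced with fresh medium, and cells grew for a further 3 days before the MTS read-out. Values are % of control (100%), mean ± SEM, N=3. For SH-SY5Y, IC50 came from a sigmoid dose-response fit.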

SH-SY5Y [17] = test: Antiproliferative activity against human SH-SY5Y cells at 1 uM after 24 hrs in presence of […] by MTS assay relative to control; type: functional; method in brief: as §3

Chain of E3 ubiquitin-protein ligase Mdm2 (Q00987 whole entry): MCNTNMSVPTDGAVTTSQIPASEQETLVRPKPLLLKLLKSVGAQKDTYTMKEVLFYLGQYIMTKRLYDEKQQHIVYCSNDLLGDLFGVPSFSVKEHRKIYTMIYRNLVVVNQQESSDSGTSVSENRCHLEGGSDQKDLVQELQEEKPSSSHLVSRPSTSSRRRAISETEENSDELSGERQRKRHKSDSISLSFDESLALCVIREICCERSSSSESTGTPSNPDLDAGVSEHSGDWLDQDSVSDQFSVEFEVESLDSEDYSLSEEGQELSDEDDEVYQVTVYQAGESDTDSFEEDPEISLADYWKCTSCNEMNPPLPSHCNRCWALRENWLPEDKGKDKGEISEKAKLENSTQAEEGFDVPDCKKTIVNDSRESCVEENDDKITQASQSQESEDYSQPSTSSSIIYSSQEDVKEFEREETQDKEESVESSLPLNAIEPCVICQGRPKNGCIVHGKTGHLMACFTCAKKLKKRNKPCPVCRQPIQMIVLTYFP

| Structure (SMILES) | IC50 (SH-SY5Y [1]) [µM] | Activity (SH-SY5Y [2]) | Activity (U-87 MG [3]) | Activity (U-87 MG [4]) | Activity (SH-SY5Y [5]) | viability at 1 µM (SH-SY5Y [6]) [%] | Activity (U-87 MG [7]) | inhibition [8] | IC50 [9] [µM] | IC50 (Protein Mdm4) [µM] | inhibition [10] | inhibition [11] | inhibition [12] | inhibition [13] | inhibition [14] | inhibition [15] | Activity (SH-SY5Y [16]) [%] | Activity (SH-SY5Y [17]) [%] |
| --- | --- | --- | --- | --- | --- | --- | --- | --- | --- | --- | --- | --- | --- | --- | --- | --- | --- | --- |
| O=C(CC(c1ccccc1)c1ccccc1)N[C@@H](Cc1ccc(OCCCNc2ccccn2)cc1)C(=O)O | 0.356 | Active | Active | Dose-dependent effect | Dose-dependent effect | 62.4 | – | – | – | – | – | – | – | – | – | – | – | – |
| CCOc1cc(/C=C2\C(=O)N(c3ccccc3)N=C2C)cc(Cl)c1OCC(=O)OC | – | – | – | – | – | – | inactive | Active | > 1 | 0.847 | Active | Active | Active | Active | inactive | inactive | 47.1 | – |
| COc1ccc(C2=N[C@H](c3ccc(Cl)cc3)[C@H](c3ccc(Cl)cc3)N2C(=O)N2CCNC(=O)C2)c(OC(C)C)c1 | – | – | – | – | – | – | Active | – | – | – | – | – | – | – | – | – | – | 47.1 |
